According to article PMC7931380 (ACS Omega, 2021):
Like-named read-outs stand apart in the source and are kept apart here.

Assays:
[1] = assay type: in vivo, human
Method in brief: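 Eight healthy men (21–65 y) taking no medicines or vitamins, randomized 1:1, double-blind crossover. After a ≥10 h fast, seated subjects swallowed 500 mg test formulation or 500 mg control (150 mg AA + 350 mg starch) with 240 mL water. Heparinized blood sampled 0.25–24 h post dose, spun 3500 rpm, 4 °C, 10 min; plasma at −20 °C, AA by HPLC; mean ± SD.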

[2] = Particle size and ζ-potential by dynamic light scattering; assay type: physicochemical; details: 25 °C
Method in brief: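 Test-compound-loaded fiber-reinforced phospholipid vesicles were diluted 10-fold in distilled water to avoid scattering artefacts. Size and ζ-potential were then measured by dynamic light scattering on a Zetasizer Nano ZS at 25 °C, with intensity read at a scattering angle of 90.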

[3] = male, human, plasma, po, 150 mg
[4] = plasma vitamin C, single oral dose 500 mg (150 mg AA), fasting, mean ± SD

Cmax [1, 3]: 12300 ± 3800 ng/mL
half-life [1, 3]: 3.14 ± 2.01 h
k el [1, 3]: 8.61e-05 s⁻¹
AUC0–t [1, 4]: 9.38 ± 4.91 mg·h/dL
AUC0–∞ [1, 4]: 9.66 ± 5.02 mg·h/dL
Tmax [1, 4]: 3.56 ± 0.62 h
AUC ([1]; single oral dose): 9.66 mg/dL
AUC0–t ([1]; single oral dose): 9.38 mg/dL
ζ-potential [2]: −20 to 10 mV
SMILES: O=C1O[C@H]([C@@H](O)CO)C(O)=C1O [AA, L-ascorbic acid]
